We go through 12 molecules from ChEMBL document CHEMBL1145038 (J Med Chem, 2003).

The target of assay [1] is T1, Histamine H3 receptor (Rattus norvegicus, UniProt Q9QYN8). The assay is described as follows: Affinity against rat Histamine H3 receptor using [3H]N-alpha-methyl histamine. Put shortly: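 Male Sprague–Dawley rat brain homogenate without cerebellum (800 μg) incubated 1 h at 25 °C in 50 mM Na₂HPO₄/KH₂PO₄, pH 7.5, with 0.25 nM [³H]Nα-methylhistamine. Filtered on GF/B, scintillation counted. Nonspecific binding with 10 μM thioperamide. IC50 by log probit; Ki = IC50/(1+L/Ka), Ka from Rosenthal analysis of saturation at 0.1–3.0 nM. Mean ± SE.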

For assay [2], the target named is T2, Histamine H3 receptor (Homo sapiens, UniProt Q9Y5N1). The experiment in a line: Inhibition of human Histamine H3 receptor.
In assay [3] the target is T2, Histamine H3 receptor. The experiment in a line: Inhibition of human H3-receptor using [3H]N-alpha-methyl histamine. Put shortly:
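Membrane fractions from stably transfected CHO cells expressing human H3 receptor; radioligand displacement binding.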

A further assay has as its target Histamine H4 receptor (Homo sapiens, UniProt Q9H3N8). The experiment in a line: Inhibition of human Histamine H4 receptor.
The target of assay [4] is T1, Histamine H3 receptor. The assay is described as follows: Inhibition of rat Histamine H3 receptor using [3H]N-alpha-methyl histamine. Put shortly:
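Male Sprague–Dawley rat brain (minus cerebellum) homogenate, 800 μg, incubated 1 h at 25 °C in 50 mM Na2HPO4/KH2PO4 pH 7.5 with 0.25 nM radioligand. Bound ligand separated on GF/B filters and counted by scintillation; nonspecific binding taken with 10 μM thioperamide. […] Mean ± SE.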

T1 sequence (Q9QYN8 whole entry): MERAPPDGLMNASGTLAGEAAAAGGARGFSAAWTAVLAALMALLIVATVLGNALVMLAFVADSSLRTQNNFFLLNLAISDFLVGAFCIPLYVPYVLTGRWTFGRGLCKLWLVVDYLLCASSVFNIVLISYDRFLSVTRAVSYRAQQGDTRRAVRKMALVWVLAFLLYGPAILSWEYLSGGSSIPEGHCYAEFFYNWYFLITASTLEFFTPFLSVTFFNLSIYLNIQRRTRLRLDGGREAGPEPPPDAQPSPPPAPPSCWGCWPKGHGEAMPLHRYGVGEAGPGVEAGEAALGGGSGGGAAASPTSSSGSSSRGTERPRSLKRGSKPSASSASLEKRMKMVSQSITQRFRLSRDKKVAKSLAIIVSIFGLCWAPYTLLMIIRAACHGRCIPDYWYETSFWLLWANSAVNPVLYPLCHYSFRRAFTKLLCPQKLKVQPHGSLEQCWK
T2 sequence (Q9Y5N1 whole entry): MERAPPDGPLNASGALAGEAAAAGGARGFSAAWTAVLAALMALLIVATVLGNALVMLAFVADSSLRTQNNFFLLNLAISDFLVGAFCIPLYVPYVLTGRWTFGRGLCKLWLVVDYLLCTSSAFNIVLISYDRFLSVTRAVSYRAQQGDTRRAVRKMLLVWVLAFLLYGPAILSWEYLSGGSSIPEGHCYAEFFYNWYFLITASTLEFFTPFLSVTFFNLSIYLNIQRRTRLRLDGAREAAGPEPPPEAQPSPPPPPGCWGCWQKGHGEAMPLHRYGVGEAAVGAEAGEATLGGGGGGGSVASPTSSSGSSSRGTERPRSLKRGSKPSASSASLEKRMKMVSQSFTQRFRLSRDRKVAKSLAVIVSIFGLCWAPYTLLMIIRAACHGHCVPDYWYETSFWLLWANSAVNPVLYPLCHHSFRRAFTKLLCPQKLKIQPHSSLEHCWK
Chain of Histamine H4 receptor (Q9H3N8 whole entry): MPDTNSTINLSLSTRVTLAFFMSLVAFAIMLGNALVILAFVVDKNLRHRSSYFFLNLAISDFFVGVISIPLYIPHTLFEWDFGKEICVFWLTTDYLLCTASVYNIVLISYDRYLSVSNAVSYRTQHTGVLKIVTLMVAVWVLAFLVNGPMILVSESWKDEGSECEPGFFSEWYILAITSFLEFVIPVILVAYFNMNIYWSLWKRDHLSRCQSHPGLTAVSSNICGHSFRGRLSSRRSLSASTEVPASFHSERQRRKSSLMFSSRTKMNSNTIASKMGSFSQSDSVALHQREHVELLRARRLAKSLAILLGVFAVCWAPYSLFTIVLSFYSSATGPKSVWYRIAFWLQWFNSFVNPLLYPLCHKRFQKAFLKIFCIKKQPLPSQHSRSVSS

By Ki is commonly meant a dissociation constant, usually derived from enzyme kinetics or from competition with a known ligand. Usually EC50 stands for the concentration at which the effect is half-maximal. Low readings indicate an effect from little substance, high ones a need for much substance. Consider `N[C@@H]1C[C@H]1c1cnc[nH]1` [VUF-5296], for which, on Histamine H3 receptor [1], the Ki was 42.2 nM. On Histamine H3 receptor [2], this molecule showed an EC50 of 724 nM.
`N[C@@H]1C[C@@H]1c1c[nH]cn1` registered a Ki at Histamine H3 receptor [1] of 91.2 nM. In addition, it took 2330 nM to reach a half-maximal effect on Histamine H3 receptor [3] (EC50).
Consider `N=C(N)SCCc1cnc[nH]1` [IMETIT], for which the half-maximal effective concentration (EC50) worked out at 51 nM at Histamine H4 receptor and 1.9 nM at Histamine H3 receptor [2].
At Histamine H3 receptor [1], `NC[C@H]1C[C@H]1c1cnc[nH]1` gave an inhibitory constant (Ki) of 64.7 nM.
In turn, `NCC[C@@H]1C[C@@H]1c1cnc[nH]1` gave a Ki on Histamine H3 receptor [1] of 1.31 nM. Moreover, the concentration giving a half-maximal response (EC50) on Histamine H3 receptor [2] was 10 nM.
For the molecule `N[C@H]1C[C@H]1c1c[nH]cn1`, the Ki at Histamine H3 receptor [1] is 1380 nM.
For the molecule `S=C(NC1CCCCC1)N1CCC(c2cnc[nH]2)CC1` [THIOPERAMIDE], the Ki on Histamine H3 receptor [4] is 2.65 nM.
In turn, `NC[C@@H]1C[C@H]1c1c[nH]cn1` yielded an inhibition constant Ki at Histamine H3 receptor [1] of 22.6 nM.
`N[C@H]1C[C@@H]1c1c[nH]cn1` [VUF-5297]: affinity on Histamine H3 receptor [1] was put at a Ki of 4.3 nM. This molecule yielded an EC50 at Histamine H3 receptor [2] of 42 nM.
For `NCC[C@H]1C[C@H]1c1cnc[nH]1`, in that order: 4.78 nM and 1410 nM.
Turning to `NC[C@@H]1C[C@@H]1c1cnc[nH]1`, at Histamine H3 receptor [1], the Ki is 2.5 nM. The same molecule gave an EC50 on Histamine H3 receptor [2] of 96 nM.
On to `NC[C@H]1C[C@@H]1c1cnc[nH]1`, for which, at Histamine H3 receptor [1], the Ki is 10.1 nM.
